Experimental data as given in ChEMBL document CHEMBL4393701, “Appendix A. dithioloquinolinethiones as new potential multitargeted antibacterial and antifungal agents: Synthesis, biological evaluation and molecular docking studies” (2019).
Values after ≈ are worked out from the molar mass of the structure shown.

How the values were obtained:
Pseudomonas aeruginosa [1] = assay: Bactericidal activity against Pseudomonas aeruginosa ATCC 27853 incubated for 24 hrs followed by re-plating on tryptic soy broth; assay type: functional; settings: ATCC 27853, 24 h
Procedure, shortened: (§1)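 Bacteria were grown in tryptic soy broth, 1.0×10^4 CFU per well, with compounds in 5% DMSO at 0.001-1.0 mg/ml for 24 h at 37 °C. Then 10 µL was subcultured into fresh TSB. MBC is the lowest concentration showing no growth after subculture, taken as 99.5% kill of the original inoculum. Duplicates, repeated three times.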

Penicillium cyclopium [2] = assay: Fungicidal activity against Penicillium verrucosum var. cyclopium food isolate incubated for 72 hrs followed by sub-culturing on broth malt medium and measured after 72 hrs; assay type: functional
Procedure, shortened: (§2)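 After 72 h exposure in malt broth, 2 µL from test wells was subcultured into wells holding 100 µL broth and incubated a further 72 h at 28 °C. MFC is the lowest concentration with no visible growth, taken as 99.5% kill of the original inoculum. Three independent experiments in duplicate.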

Escherichia coli [3] = assay: Bactericidal activity against Escherichia coli ATCC 35210 incubated for 24 hrs followed by re-plating on tryptic soy broth; assay type: functional; settings: ATCC 35210, 24 h; procedure, shortened: as §1
Salmonella typhimurium [4] = assay: Antibacterial activity against Salmonella typhimurium ATCC 13311 after 24 hrs by iodonitrotetrazolium chloride dye based microdilution method; assay type: functional, Salmonella enterica subsp. enterica serovar Typhimurium; settings: Salmonella enterica, ATCC 13311, 24 h
Procedure, shortened: (§3)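 Fresh overnight cultures adjusted spectrophotometrically to 1×10^5 CFU/mL, giving 1.0×10^4 CFU per well in tryptic soy broth. Compounds were dissolved in 5% DMSO and tested at 0.001-1.0 mg/ml by serial dilution; 5% DMSO was the negative control. After 24 h at 37 °C, 0.2 mg/mL INT solution was added for 30 min at 37 °C and OD read at 655 nm. MIC is the lowest concentration giving significant growth inhibition versus the positive control. Duplicates, repeated three times.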

Trichoderma viride [5] = assay: Antifungal activity against Trichoderma viride IAM 5061 after 72 hrs by microdilution technique; assay type: functional; settings: IAM 5061, 72 h
Procedure, shortened: (§4)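 Spores were washed off malt agar with 0.85% saline containing 0.1% Tween 80 and adjusted to about 1.0×10^5 per well. Compounds in 5% DMSO were serially diluted (0.001-1.0 mg/ml) in malt broth with inoculum. Plates were shaken at 160 rpm for 72 h at 28 °C. MIC is the lowest concentration without visible growth under a binocular microscope. Three independent experiments in duplicate.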

Trichoderma viride [6] = assay: Fungicidal activity against Trichoderma viride IAM 5061 incubated for 72 hrs followed by sub-culturing on broth malt medium and measured after 72 hrs; assay type: functional; settings: IAM 5061, 72 h; procedure, shortened: as §2
Enterobacter cloacae [7] = assay: Bactericidal activity against Enterobacter cloacae incubated for 24 hrs followed by re-plating on tryptic soy broth; assay type: functional; procedure, shortened: as §1
Penicillium ochrochloron [8] = assay: Antifungal activity against Penicillium ochrochloron ATCC 9112 after 72 hrs by microdilution technique; assay type: functional; settings: ATCC 9112, 72 h; procedure, shortened: as §4
Bacillus cereus [9] = assay: Antibacterial activity against Bacillus cereus clinical isolate after 24 hrs by iodonitrotetrazolium chloride dye based microdilution assay; assay type: functional; procedure, shortened: as §3
[10] = Antifungal activity against Penicillium funiculosum ATCC 36839 after 72 hrs by microdilution technique; assay type: functional; settings: Talaromyces pinophilus, ATCC 36839, 72 h; procedure, shortened: as §4
[11] = Fungicidal activity against Penicillium funiculosum ATCC 36839 incubated for 72 hrs followed by sub-culturing on broth malt medium and measured after 72 hrs; assay type: functional; settings: Talaromyces pinophilus, ATCC 36839, 72 h; procedure, shortened: as §2
Enterobacter cloacae [12] = assay: Antibacterial activity against Enterobacter cloacae clinical isolate after 24 hrs by iodonitrotetrazolium chloride dye based microdilution method; assay type: functional; procedure, shortened: as §3
Aspergillus ochraceus [13] = assay: Antifungal activity against Aspergillus ochraceus ATCC 12066 after 72 hrs by microdilution technique; assay type: functional; settings: ATCC 12066, 72 h; procedure, shortened: as §4
Micrococcus flavus [14] = assay: Antibacterial activity against Micrococcus flavus ATCC 10240 after 24 hrs by iodonitrotetrazolium chloride dye based microdilution method; assay type: functional; settings: ATCC 10240, 24 h; procedure, shortened: as §3
Aspergillus ochraceus [15] = assay: Fungicidal activity against Aspergillus ochraceus ATCC 12066 incubated for 72 hrs followed by sub-culturing on broth malt medium and measured after 72 hrs; assay type: functional; settings: ATCC 12066, 72 h; procedure, shortened: as §2
Aspergillus niger [16] = assay: Antifungal activity against Aspergillus niger ATCC 6275 after 72 hrs by microdilution technique; assay type: functional; settings: ATCC 6275, 72 h; procedure, shortened: as §4
Listeria monocytogenes [17] = assay: Bactericidal activity against Listeria monocytogenes NCTC 7973 incubated for 24 hrs followed by re-plating on tryptic soy broth; assay type: functional; settings: NCTC 7973, 24 h; procedure, shortened: as §1
Aspergillus fumigatus [18] = assay: Antifungal activity against Aspergillus fumigatus ATCC 1022 after 72 hrs by microdilution technique; assay type: functional; settings: ATCC 1022, 72 h; procedure, shortened: as §4
Micrococcus flavus [19] = assay: Bactericidal activity against Micrococcus flavus ATCC 10240 incubated for 24 hrs followed by re-plating on tryptic soy broth; assay type: functional; settings: ATCC 10240, 24 h; procedure, shortened: as §1
Pseudomonas aeruginosa [20] = assay: Antibacterial activity against Pseudomonas aeruginosa ATCC 27853 after 24 hrs by iodonitrotetrazolium chloride dye based microdilution method; assay type: functional; settings: ATCC 27853, 24 h; procedure, shortened: as §3
Staphylococcus aureus [21] = assay: Bactericidal activity against Staphylococcus aureus ATCC 6538 incubated for 24 hrs followed by re-plating on tryptic soy broth; assay type: functional; settings: ATCC 6538, 24 h; procedure, shortened: as §1
Aspergillus niger [22] = assay: Fungicidal activity against Aspergillus niger ATCC 6275 incubated for 72 hrs followed by sub-culturing on broth malt medium and measured after 72 hrs; assay type: functional; settings: ATCC 6275, 72 h; procedure, shortened: as §2
Aspergillus versicolor [23] = assay: Fungicidal activity against Aspergillus versicolor ATCC 11730 incubated for 72 hrs followed by sub-culturing on broth malt medium and measured after 72 hrs; assay type: functional; settings: ATCC 11730, 72 h; procedure, shortened: as §2
Aspergillus fumigatus [24] = assay: Fungicidal activity against Aspergillus fumigatus ATCC 1022 incubated for 72 hrs followed by sub-culturing on broth malt medium and measured after 72 hrs; assay type: functional; settings: ATCC 1022, 72 h; procedure, shortened: as §2
Listeria monocytogenes [25] = assay: Antibacterial activity against Listeria monocytogenes NCTC 7973 after 24 hrs by iodonitrotetrazolium chloride dye based microdilution method; assay type: functional; settings: NCTC 7973, 24 h; procedure, shortened: as §3
Staphylococcus aureus [26] = assay: Antibacterial activity against Staphylococcus aureus ATCC 6538 after 24 hrs by iodonitrotetrazolium chloride dye based microdilution method; assay type: functional; settings: ATCC 6538, 24 h; procedure, shortened: as §3
Escherichia coli [27] = assay: Antibacterial activity against Escherichia coli ATCC 35210 after 24 hrs by iodonitrotetrazolium chloride dye based microdilution method; assay type: functional; settings: ATCC 35210, 24 h; procedure, shortened: as §3
Penicillium cyclopium [28] = assay: Antifungal activity against Penicillium verrucosum var. cyclopium food isolate after 72 hrs by microdilution technique; assay type: functional; procedure, shortened: as §4
Aspergillus versicolor [29] = assay: Antifungal activity against Aspergillus versicolor ATCC 11730 after 72 hrs by microdilution method; assay type: functional; settings: ATCC 11730, 72 h; procedure, shortened: as §4
Penicillium ochrochloron [30] = assay: Fungicidal activity against Penicillium ochrochloron ATCC 9112 incubated for 72 hrs followed by sub-culturing on broth malt medium and measured after 72 hrs; assay type: functional; settings: ATCC 9112, 72 h; procedure, shortened: as §2
Salmonella typhimurium [31] = assay: Bactericidal activity against Salmonella typhimurium ATCC 13311 incubated for 24 hrs followed by re-plating on tryptic soy broth; assay type: functional, Salmonella enterica subsp. enterica serovar Typhimurium; settings: Salmonella enterica, ATCC 13311, 24 h; procedure, shortened: as §1
Bacillus cereus [32] = assay: Bactericidal activity against Bacillus cereus clinical isolate incubated for 24 hrs followed by re-plating on tryptic soy broth; assay type: functional; procedure, shortened: as §1

| SMILES | MBC (Pseudomonas aeruginosa [1]) [µM] | MFC (Penicillium cyclopium [2]) [×10⁻² mM] | MBC (Escherichia coli [3]) [µM] | MIC (Salmonella typhimurium [4]) [µM] | MIC (Trichoderma viride [5]) [×10⁻² mM] | MFC (Trichoderma viride [6]) [×10⁻² mM] | MBC (Enterobacter cloacae [7]) [µM] | MIC (Penicillium ochrochloron [8]) [×10⁻² mM] | MIC (Bacillus cereus [9]) [µM] | MIC [10] [×10⁻² mM] | MFC [11] [×10⁻² mM] | MIC (Enterobacter cloacae [12]) [µM] | MIC (Aspergillus ochraceus [13]) [×10⁻² mM] | MIC (Micrococcus flavus [14]) [µM] | MFC (Aspergillus ochraceus [15]) [×10⁻² mM] | MIC (Aspergillus niger [16]) [×10⁻² mM] | MBC (Listeria monocytogenes [17]) [µM] | MIC (Aspergillus fumigatus [18]) [×10⁻² mM] | MBC (Micrococcus flavus [19]) [µM] | MIC (Pseudomonas aeruginosa [20]) [µM] | also measured |
| --- | --- | --- | --- | --- | --- | --- | --- | --- | --- | --- | --- | --- | --- | --- | --- | --- | --- | --- | --- | --- | --- |
| CC1(C)c2ssc(=S)c2-c2ccccc2N1C(=O)CSC1=NCCS1 | 141 (≈ 60 µg/mL) | 7.06 | 141 (≈ 59.9 µg/mL) | 106 (≈ 45 µg/mL) | 1.88 | 3.53 | 141 (≈ 59.9 µg/mL) | 3.53 | 106 (≈ 45 µg/mL) | 3.53 | 7.06 | 70.7 (≈ 30 µg/mL) | 1.88 | 106 (≈ 45 µg/mL) | 3.53 | 3.53 | 141 (≈ 59.9 µg/mL) | 3.53 | 141 (≈ 59.9 µg/mL) | 70.7 (≈ 30 µg/mL) | MBC (Staphylococcus aureus [21]): 141 µM (≈ 59.9 µg/mL); MFC (Aspergillus niger [22]): 7.06 ×10⁻² mM; MFC (Aspergillus versicolor [23]): 7.06 ×10⁻² mM; MFC (Aspergillus fumigatus [24]): 7.06 ×10⁻² mM; MIC (Listeria monocytogenes [25]): 106 µM (≈ 45 µg/mL); MIC (Staphylococcus aureus [26]): 106 µM (≈ 45 µg/mL); MIC (Escherichia coli [27]): 106 µM (≈ 45 µg/mL); MIC (Penicillium cyclopium [28]): 3.53 ×10⁻² mM; MIC (Aspergillus versicolor [29]): 3.53 ×10⁻² mM; MFC (Penicillium ochrochloron [30]): 7.06 ×10⁻² mM; MBC (Salmonella typhimurium [31]): 141 µM (≈ 60 µg/mL); MBC (Bacillus cereus [32]): 141 µM (≈ 59.9 µg/mL) |
| CC1(C)c2ssc(=S)c2-c2cccc3c2N1C(=O)/C3=N/NC(N)=S | 76.4 (≈ 30 µg/mL) | 30.6 | 76.4 (≈ 30 µg/mL) | 38.2 (≈ 15 µg/mL) | 1.52 | 3.82 | 76.4 (≈ 30 µg/mL) | 3.82 | 38.2 (≈ 15 µg/mL) | 11.5 | 30.6 | 38.2 (≈ 15 µg/mL) | 15.2 | 38.2 (≈ 15 µg/mL) | 30.6 | 15.2 | 76.4 (≈ 30 µg/mL) | 7.64 | 76.4 (≈ 30 µg/mL) | 38.2 (≈ 15 µg/mL) | MBC (Staphylococcus aureus [21]): 76.4 µM (≈ 30 µg/mL); MFC (Aspergillus niger [22]): 30.6 ×10⁻² mM; MFC (Aspergillus versicolor [23]): 30.6 ×10⁻² mM; MFC (Aspergillus fumigatus [24]): 15.2 ×10⁻² mM; MIC (Listeria monocytogenes [25]): 38.2 µM (≈ 15 µg/mL); MIC (Staphylococcus aureus [26]): 38.2 µM (≈ 15 µg/mL); MIC (Escherichia coli [27]): 38.2 µM (≈ 15 µg/mL); MIC (Penicillium cyclopium [28]): 11.5 ×10⁻² mM; MIC (Aspergillus versicolor [29]): 11.5 ×10⁻² mM; MFC (Penicillium ochrochloron [30]): 7.64 ×10⁻² mM; MBC (Salmonella typhimurium [31]): 76.4 µM (≈ 30 µg/mL); MBC (Bacillus cereus [32]): 76.4 µM (≈ 30 µg/mL) |
| COc1cc2c3c(c1)-c1c(ssc1=S)C(C)(C)N3C(=O)/C2=C1\SC(=S)NC1=O | 258 (≈ 120 µg/mL) | 51.6 | 129 (≈ 59.9 µg/mL) | 64.6 (≈ 30 µg/mL) | 1.72 | 3.23 | 129 (≈ 59.9 µg/mL) | 3.23 | 64.6 (≈ 30 µg/mL) | 12.9 | 25.8 | 64.6 (≈ 30 µg/mL) | 1.72 | 96.9 (≈ 45 µg/mL) | 3.23 | 25.8 | 517 (≈ 240 µg/mL) | 25.8 | 129 (≈ 59.9 µg/mL) | 129 (≈ 60 µg/mL) | MBC (Staphylococcus aureus [21]): 129 µM (≈ 59.9 µg/mL); MFC (Aspergillus niger [22]): 51.6 ×10⁻² mM; MFC (Aspergillus versicolor [23]): 25.8 ×10⁻² mM; MFC (Aspergillus fumigatus [24]): 51.6 ×10⁻² mM; MIC (Listeria monocytogenes [25]): 258 µM (≈ 120 µg/mL); MIC (Staphylococcus aureus [26]): 64.6 µM (≈ 30 µg/mL); MIC (Escherichia coli [27]): 96.9 µM (≈ 45 µg/mL); MIC (Penicillium cyclopium [28]): 25.8 ×10⁻² mM; MIC (Aspergillus versicolor [29]): 12.9 ×10⁻² mM; MFC (Penicillium ochrochloron [30]): 6.46 ×10⁻² mM; MBC (Salmonella typhimurium [31]): 129 µM (≈ 60 µg/mL); MBC (Bacillus cereus [32]): 129 µM (≈ 59.9 µg/mL) |
